ChEMBL document CHEMBL3351851, “Discovery and optimization of novel small-molecule HIV-1 entry inhibitors using field-based virtual screening and bioisosteric replacement” (Bioorg Med Chem Lett, 2014)

How the values were obtained:
[1] = system: Human immunodeficiency virus 1; test: Antiviral activity against Human immunodeficiency virus type 1 (isolate YU2) pseudotyped virus expressed in human U87 cells after 48 hrs by cell-based luciferase reporter gene assay; format: functional, U-87MG ATCC; conditions: Human immunodeficiency virus 1, isolate YU2, U-87 MG
Procedure, shortened: (§1)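 Envelope-pseudotyped, single-round luciferase-reporter virus was made in 293T cells co-transfected with pNL4-3-LucR+E- and the matching Env vector. U87-CD4/CCR5 or U87-CD4/CXCR4 cells were seeded at 1.2x10⁴ per well and infected next day with 20 ng p24 per well plus compound (6–9 dilutions, 1:10 or 1:5, triplicate) or DMSO. Luciferase was read at 48 h; % infection is relative to DMSO wells.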

[2] = system: Human immunodeficiency virus 1; test: Antiviral activity against HIV1 pseudotyped virus expressed in human U87 cells co-expressing AMLV envelope after 48 hrs by cell-based luciferase reporter gene assay; format: functional, organism-based; conditions: u-87mg atcc
Procedure, shortened: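 Single-round infection of U87-CD4/CCR5 or U87-CD4/CXCR4 cells (seeded at 1.2x10⁴/well, infected next day) with 20 ng p24 per well of luciferase-reporter pseudovirus made in 293T cells using pNL4-3-LucR⁺E⁻. Compounds were applied in six to nine serial dilutions (1:10 or 1:5) alongside DMSO, in triplicate. Luciferase was read at 48 h, and percent infection was taken relative to DMSO wells.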

[3] = system: Human immunodeficiency virus 1; test: Antiviral activity against Human immunodeficiency virus type 1 (JRCSF ISOLATE) pseudotyped virus expressed in human U87 cells after 48 hrs by luciferase reporter gene assay; format: functional, cell-based, U-87MG ATCC; conditions: Human immunodeficiency virus 1, JRCSF ISOLATE, U-87 MG; procedure, shortened: as §1
[4] = system: Human immunodeficiency virus 1; test: Antiviral activity against HIV1 isolate Hxbc2 pseudotyped virus expressed in human U87 cells after 48 hrs by luciferase reporter gene assay; format: functional, organism-based, U-87MG ATCC; conditions: Human immunodeficiency virus 1, isolate Hxbc2, U-87 MG; procedure, shortened: as §1
[5] = system: Human immunodeficiency virus 2; test: Antiviral activity against HIV2 isolate CDC310319 infected in human PBMC; format: functional, organism-based; conditions: Human immunodeficiency virus 2, isolate CDC310319
[6] = system: Human immunodeficiency virus 1; test: Antiviral activity against HIV1 subtype B isolate 94US_33931N infected in human PBMC; format: functional, organism-based; conditions: Human immunodeficiency virus 1, isolate 94US_33931N
[7] = Antiviral index, ratio of TC50 for human PBMC to IC50 for HIV1 subtype A isolate 92UG037
[8] = Antiviral index, ratio of TC50 for human PBMC to IC50 for HIV1 subtype B isolate 91US004
[9] = system: Human immunodeficiency virus 1; test: Antiviral activity against HIV1 subtype A isolate 92UG037 infected in human PBMC; format: functional, organism-based; conditions: Human immunodeficiency virus 1, isolate 92UG037
[10] = system: Human immunodeficiency virus 1; test: Antiviral activity against HIV1 subtype D isolate 99UG_A07412M1 infected in human PBMC; format: functional, organism-based; conditions: Human immunodeficiency virus 1, isolate 99UG_A07412M1
[11] = system: Human immunodeficiency virus 1; test: Antiviral activity against HIV1 subtype B isolate 91US004 infected in human PBMC; format: functional, organism-based; conditions: Human immunodeficiency virus 1, isolate 91US004
[12] = Antiviral index, ratio of TC50 for human PBMC to IC50 for HIV1 subtype C isolate 98US_MSC5016
[13] = Antiviral index, ratio of TC50 for human PBMC to IC50 for HIV1 subtype D isolate 99UG_A07412M1
[14] = system: Human immunodeficiency virus 1; test: Antiviral activity against HIV1 subtype C isolate 98US_MSC5016 infected in human PBMC; format: functional, organism-based; conditions: Human immunodeficiency virus 1, isolate 98US_MSC5016
[15] = Antiviral index, ratio of TC50 for human PBMC to IC50 for HIV1 subtype B isolate 94US_33931N

Structure (SMILES)	IC50 [1] [µM]	IC50 [2]	IC50 [3] [µM]	IC50 [4] [µM]	further results
O=C(CSc1ncnc2sccc12)N1CCN(C(=O)c2cccs2)CC1	33.7	Not Active			
O=C(c1ccccc1)N1CCN(C(=O)c2ccc3c4c(cccc24)CC3)CC1	13.1	Not Active			
O=C(COc1cccc2ccccc12)N1CCN(C(=O)c2ccccc2)CC1	53.5	Not Active			
O=C(Cc1cccc2ccccc12)N1CCN(C(=O)c2ccco2)CC1	79.4	Not Active			
Cc1cc(C)nc(SCC(=O)N2CCN(C(=O)c3ccccc3)CC2)n1	153	Not Active			
O=C(c1ccccc1)N1CC2CN(C(=O)c3ccc4c5c(cccc35)CC4)CC2C1 (stereo not given)		Not Active	100		
COc1cnc(Cl)c2[nH]cc(C(=O)C(=O)N3CC4CN(C(=O)c5ccccc5)CC4C3)c12 (stereo not given)		Not Active	0.98	16.8	
COc1ncc(OC)c2c(C(=O)C(=O)N3CC4CN(C(=O)c5ccccc5)CC4C3)c[nH]c12 (stereo not given)		Not Active	0.09	0.19	
COc1cnc(-n2cnc(C)n2)c2[nH]cc(C(=O)C(=O)N3CC4CN(C(=O)c5ccccc5)CC4C3)c12 (stereo not given)		Not Active	0.0008	0.001	
COc1cnc(-n2cnc(C)n2)c2[nH]cc(C(=O)C(=O)N3CC4CN(C(=O)C5=CCCCC5)CC4C3)c12 (stereo not given)		Not Active	0.002	0.0006	IC50 [5]: > 100 µM; IC50 [6]: 0.0006 µM; Ratio [7]: >3.97; Ratio [8]: >513; IC50 [9]: 25.2 µM; IC50 [10]: 0.49 µM; IC50 [11]: 0.195 µM; Ratio [12]: >25.6; Ratio [13]: >204; IC50 [14]: 3.9 µM; Ratio [15]: >166666
